Assay results: ChEMBL document CHEMBL1134307, “trans-4-[4-(Methoxyphenyl)cyclohexyl]-1-arylpiperazines: a new class of potent and selective 5-HT(1A) receptor ligands as conformationally constrained analogues of 4-[3-(5-methoxy-1,2,3,4-tetrahydronaphthalen-1-yl)propyl]-1-arylpiperazines” (J Med Chem, 2001)

Experiments:
[1] = biological target: T1, Alpha-1A adrenergic receptor (Homo sapiens, UniProt P35348); assay: Binding affinity was determined on human cloned Alpha-1A adrenoceptor
T1 sequence (P35348 whole entry): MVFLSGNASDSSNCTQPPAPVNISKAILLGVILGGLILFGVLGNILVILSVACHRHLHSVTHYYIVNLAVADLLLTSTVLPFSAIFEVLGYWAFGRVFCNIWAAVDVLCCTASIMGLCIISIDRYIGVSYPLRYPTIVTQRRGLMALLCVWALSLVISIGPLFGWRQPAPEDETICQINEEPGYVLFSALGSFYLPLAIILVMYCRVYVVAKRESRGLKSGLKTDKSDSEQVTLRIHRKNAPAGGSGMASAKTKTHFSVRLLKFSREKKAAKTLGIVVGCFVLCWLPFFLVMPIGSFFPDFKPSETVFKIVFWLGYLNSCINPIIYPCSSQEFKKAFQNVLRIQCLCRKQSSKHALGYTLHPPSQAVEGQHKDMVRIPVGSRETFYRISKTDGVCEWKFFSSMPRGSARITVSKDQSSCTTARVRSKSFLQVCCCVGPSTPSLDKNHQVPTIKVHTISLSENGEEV
Summary of the method: (§1)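 Membranes from CHO cells stably expressing each human α1-adrenoceptor subtype, incubated in 50 mM Tris pH 7.4 with 0.2 nM [3H]prazosin and competing drugs (1 pM–10 µM), 30 min at 25 °C. Nonspecific binding with 10 µM phentolamine. Stopped with ice-cold Tris and filtration through 0.2% PEI-pretreated filters.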

[2] = biological target: D(2) dopamine receptor (Rattus norvegicus, UniProt P61169); assay: Binding affinity towards dopamine receptor D2 in rat striatal membranes; assay type: cell membranes, Striatum, Membrane
[3] = biological target: T2, Adrenergic receptor alpha-1 (Rattus norvegicus, UniProt P15823+P23944+P43140); assay: Binding affinity towards alpha-1 adrenergic receptor in rat cortical membranes; assay type: cell membranes
T2 sequence (P15823 whole entry): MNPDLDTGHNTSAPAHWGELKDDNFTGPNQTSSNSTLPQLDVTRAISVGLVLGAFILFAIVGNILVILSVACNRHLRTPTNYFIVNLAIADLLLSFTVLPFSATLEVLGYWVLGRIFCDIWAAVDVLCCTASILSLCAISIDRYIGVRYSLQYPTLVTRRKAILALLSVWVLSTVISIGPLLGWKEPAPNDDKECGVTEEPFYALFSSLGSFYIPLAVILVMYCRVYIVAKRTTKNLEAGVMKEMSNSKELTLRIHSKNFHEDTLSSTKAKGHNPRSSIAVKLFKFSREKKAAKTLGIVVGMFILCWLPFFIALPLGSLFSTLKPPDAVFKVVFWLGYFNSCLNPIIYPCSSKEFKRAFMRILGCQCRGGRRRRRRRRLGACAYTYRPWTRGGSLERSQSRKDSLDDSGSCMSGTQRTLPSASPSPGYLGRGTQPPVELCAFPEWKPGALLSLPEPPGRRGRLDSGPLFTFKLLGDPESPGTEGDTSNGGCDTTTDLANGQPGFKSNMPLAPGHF
T2 sequence (P23944 whole entry): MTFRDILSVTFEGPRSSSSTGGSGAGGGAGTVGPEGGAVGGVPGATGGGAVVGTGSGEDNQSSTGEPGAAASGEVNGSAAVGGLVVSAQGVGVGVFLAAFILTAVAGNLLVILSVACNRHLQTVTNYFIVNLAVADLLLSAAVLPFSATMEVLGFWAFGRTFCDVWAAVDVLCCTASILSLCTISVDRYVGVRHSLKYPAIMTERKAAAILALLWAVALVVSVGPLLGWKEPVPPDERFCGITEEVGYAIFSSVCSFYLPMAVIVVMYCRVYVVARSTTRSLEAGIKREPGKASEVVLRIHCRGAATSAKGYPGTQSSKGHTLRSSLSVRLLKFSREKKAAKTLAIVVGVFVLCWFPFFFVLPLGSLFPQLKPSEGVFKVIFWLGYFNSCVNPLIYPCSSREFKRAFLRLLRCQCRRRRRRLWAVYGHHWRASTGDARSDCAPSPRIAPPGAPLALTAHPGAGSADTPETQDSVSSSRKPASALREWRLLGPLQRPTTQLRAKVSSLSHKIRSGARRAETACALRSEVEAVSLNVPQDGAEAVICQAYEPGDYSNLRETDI
T2 sequence (P43140 whole entry): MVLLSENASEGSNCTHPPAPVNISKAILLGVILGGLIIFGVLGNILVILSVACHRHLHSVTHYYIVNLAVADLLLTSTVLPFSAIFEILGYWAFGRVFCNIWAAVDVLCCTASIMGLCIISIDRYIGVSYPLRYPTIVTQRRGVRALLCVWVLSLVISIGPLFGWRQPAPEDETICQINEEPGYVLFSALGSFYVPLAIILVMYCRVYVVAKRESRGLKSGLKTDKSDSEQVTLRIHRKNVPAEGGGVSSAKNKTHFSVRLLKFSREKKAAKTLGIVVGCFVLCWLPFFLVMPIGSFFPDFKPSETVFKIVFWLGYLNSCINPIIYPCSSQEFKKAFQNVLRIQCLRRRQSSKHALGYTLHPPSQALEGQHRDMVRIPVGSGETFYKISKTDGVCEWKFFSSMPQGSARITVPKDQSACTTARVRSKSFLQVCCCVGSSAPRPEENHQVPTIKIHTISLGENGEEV

[4] = biological target: T3, Alpha-1D adrenergic receptor (Homo sapiens, UniProt P25100); assay: Binding affinity towarda alpha-1D adrenergic receptor; summary of the method: as §1
T3 sequence (P25100 whole entry): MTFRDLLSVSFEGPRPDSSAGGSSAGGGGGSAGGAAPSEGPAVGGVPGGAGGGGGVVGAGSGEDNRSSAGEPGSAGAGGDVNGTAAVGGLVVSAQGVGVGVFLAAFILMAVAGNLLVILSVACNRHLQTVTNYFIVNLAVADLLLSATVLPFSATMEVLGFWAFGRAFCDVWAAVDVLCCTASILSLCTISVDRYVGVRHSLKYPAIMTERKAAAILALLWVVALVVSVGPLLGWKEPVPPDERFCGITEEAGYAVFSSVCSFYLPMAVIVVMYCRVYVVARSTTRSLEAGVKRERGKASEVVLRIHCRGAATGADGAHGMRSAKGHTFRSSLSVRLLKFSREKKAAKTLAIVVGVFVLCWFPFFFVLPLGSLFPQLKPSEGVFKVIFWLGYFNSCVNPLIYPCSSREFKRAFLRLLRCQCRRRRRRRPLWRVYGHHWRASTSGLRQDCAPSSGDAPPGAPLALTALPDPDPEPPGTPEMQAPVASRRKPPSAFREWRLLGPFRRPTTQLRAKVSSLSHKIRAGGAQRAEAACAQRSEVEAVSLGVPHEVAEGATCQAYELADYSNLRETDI

D(2) dopamine receptor, sequence (P61169 whole entry): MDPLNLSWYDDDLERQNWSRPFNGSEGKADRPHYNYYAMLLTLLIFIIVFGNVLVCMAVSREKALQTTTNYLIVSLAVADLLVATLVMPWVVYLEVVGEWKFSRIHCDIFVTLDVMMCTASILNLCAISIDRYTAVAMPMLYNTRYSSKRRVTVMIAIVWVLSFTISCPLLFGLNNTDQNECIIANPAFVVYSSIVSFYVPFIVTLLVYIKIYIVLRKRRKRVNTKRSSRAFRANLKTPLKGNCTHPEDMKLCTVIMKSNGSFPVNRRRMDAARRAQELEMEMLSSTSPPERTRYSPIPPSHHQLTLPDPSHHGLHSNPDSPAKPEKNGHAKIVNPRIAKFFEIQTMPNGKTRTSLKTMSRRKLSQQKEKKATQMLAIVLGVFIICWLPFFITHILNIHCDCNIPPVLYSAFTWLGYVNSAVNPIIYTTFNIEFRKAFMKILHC

| Compound | Ki [1] [nM] | Ki [2] [nM] | Ki [3] [nM] | Ki [4] [nM] |
| --- | --- | --- | --- | --- |
| COc1cccc2c(CCCN3CCN(c4ccccn4)CC3)cccc12 | 1.62 | 450 | 833 | 12.6 |
| COc1cccc(C2CCC(N3CCN(c4ccccc4OC)CC3)CC2)c1 (stereo in doubt; trans) | 4.98 | 60 | 312 | 4.49 |
| COc1cccc(C2CCC(NCCOc3ccccn3)CC2)c1 (stereo in doubt) | 201 | 586 | > 850 | 142 |
| COc1cccc(C2CCC(N3CCN(c4ccccn4)CC3)CC2)c1 (trans isomer) | 33 | 2190 | 767 | 118 |
| COc1cccc2c(CCCNCCOc3ccccn3)cccc12 | 14.6 | 378 | 1300 | 83.2 |
| COc1cccc2c1CCCC2CCCN1CCN(c2ccccn2)CC1 (stereo not drawn) | 0.33 | 117 | 55 | 5.95 |
| COc1cccc2c1CCCC2CCCNCCOc1ccccn1 (stereo not drawn) | 0.55 | > 850 | 83 | 12.7 |
